How the values were obtained:
Mus musculus [1] = species on record: Mus musculus; test: Compound was tested in vitro for inhibition of electrically evoked contractions of the mouse vas deferens; format: functional
Outline: (§1)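 Electrically stimulated guinea pig ileum or mouse vas deferens preparations; inhibition of evoked contractions measured. Each preparation also gave a log dose-response curve for the [Leu5]enkephalin standard, and test IC50 values were normalized against it. Naloxone Ki came from the ratio of IC50 values with and without a fixed naloxone concentration.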

Mus musculus [2] = species on record: Mus musculus; test: Relative potency towards mouse vas deferens relative to [Leu5]-enkephalin; format: functional
Outline: (§2)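 The [Leu5]enkephalin standard's log dose-response curve was run on each individual ileum or vas deferens preparation. Test IC50 values for inhibition of electrically evoked contractions were normalized to it, giving potency relative to [Leu5]enkephalin.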

Mu-type opioid receptor = Mu-type opioid receptor (Rattus norvegicus, UniProt P33535); test: Displacement of [3H]DAGO from rat brain membrane opioid receptor mu
[3] = molecular target: Delta-type opioid receptor (Rattus norvegicus, UniProt P33533); test: Displacement of [3H]DSLET from rat brain membrane opioid receptor delta
Outline: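 Rat brain membranes incubated with 0.78 nM [3H]DSLET at 0 °C for 2 h. IC50 taken from log dose-displacement curves.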

Cavia porcellus [4] = species on record: Cavia porcellus; test: Relative potency towards guinea pig ileum relative to [Leu5]-enkephalin; format: functional; outline: as §2
Cavia porcellus [5] = species on record: Cavia porcellus; test: Compound was tested in vitro for inhibition of electrically evoked contractions of the guinea pig ileum; format: functional; outline: as §1

Chain of Mu-type opioid receptor (P33535 whole entry): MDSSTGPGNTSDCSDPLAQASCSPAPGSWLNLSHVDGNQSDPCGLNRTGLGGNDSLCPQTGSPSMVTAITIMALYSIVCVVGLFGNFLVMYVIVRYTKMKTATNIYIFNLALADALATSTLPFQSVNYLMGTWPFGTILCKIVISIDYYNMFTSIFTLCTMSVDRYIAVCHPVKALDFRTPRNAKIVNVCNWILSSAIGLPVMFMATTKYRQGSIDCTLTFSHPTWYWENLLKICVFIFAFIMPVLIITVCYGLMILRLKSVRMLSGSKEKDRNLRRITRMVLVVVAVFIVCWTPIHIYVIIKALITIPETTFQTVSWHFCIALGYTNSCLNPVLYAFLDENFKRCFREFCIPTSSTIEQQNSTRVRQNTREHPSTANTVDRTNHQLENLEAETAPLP
Chain of Delta-type opioid receptor (P33533 whole entry): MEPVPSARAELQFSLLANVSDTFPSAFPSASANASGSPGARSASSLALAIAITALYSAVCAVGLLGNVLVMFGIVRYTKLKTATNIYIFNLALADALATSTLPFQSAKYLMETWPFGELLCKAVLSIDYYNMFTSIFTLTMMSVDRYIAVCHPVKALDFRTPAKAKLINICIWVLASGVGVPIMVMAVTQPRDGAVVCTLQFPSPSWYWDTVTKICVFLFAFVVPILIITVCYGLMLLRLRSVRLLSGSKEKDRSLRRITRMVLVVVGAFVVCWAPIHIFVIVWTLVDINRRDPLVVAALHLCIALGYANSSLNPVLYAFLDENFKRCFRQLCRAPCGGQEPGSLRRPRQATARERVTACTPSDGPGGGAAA

Row | SMILES | IC50 (Mus musculus [1]) | Relative potency (Mus musculus [2]) | Ki (Mu-type opioid receptor) | Ki [3] | Relative potency (Cavia porcellus [4]) | IC50 (Cavia porcellus [5]) | Relative potency (Mus musculus [1])
1 | CN1C(=O)[C@H](NC(=O)[C@@H](N)Cc2ccc(O)cc2)CCCNC(=O)CC[C@@H](C(N)=O)NC(=O)[C@@H]1Cc1ccccc1 | 2070 nM | 0.00551 | 1000 nM | 12800 nM | 0.348 | 707 nM | –
2 | NC(=O)[C@@H]1CCC(=O)NCCC[C@@H](NC(=O)[C@@H](N)Cc2ccc(O)cc2)C(=O)N[C@H](CCc2ccccc2)C(=O)N1 | 4160 nM | 0.00274 | 258 nM | 2600 nM | 0.338 | 728 nM | –
3 | NC(=O)[C@@H]1CCC(=O)NCCC[C@@H](NC(=O)[C@@H](N)Cc2ccc(O)cc2)C(=O)N[C@H](Cc2ccccc2)C(=O)N1 | – | 0.00295 | – | 14000 nM | 0.28 | – | 3860 nM
4 | NC(=O)[C@@H]1CCC(=O)NCCC[C@@H](NC(=O)[C@@H](N)Cc2ccc(O)cc2)C(=O)NC2(Cc3ccccc3C2)C(=O)N1 [listing 1 of 2 here] | 36.5 nM | – | 4.21 nM | 209 nM | – | 7.21 nM | –
5 | NC(=O)[C@@H]1CCC(=O)NCCC[C@@H](NC(=O)[C@@H](N)Cc2ccc(O)cc2)C(=O)NC2(Cc3ccccc3C2)C(=O)N1 [listing 2 of 2 here] | – | 0.312 | – | – | 34.1 | – | –
6 | NC(=O)[C@@H]1CCC(=O)NCCC[C@@H](NC(=O)[C@@H](N)Cc2ccc(O)cc2)C(=O)N[C@@H](Cc2ccccc2)C(=O)N1 | 1.11 nM | 10.3 | 0.981 nM | 3.21 nM | 210 | 1.17 nM | –
7 | NC(=O)[C@@H]1CCC(=O)NCCC[C@@H](NC(=O)[C@@H](N)Cc2ccc(O)cc2)C(=O)N2Cc3ccccc3C[C@H]2C(=O)N1 | 7310 nM | 0.00156 | 2410 nM | 50100 nM | 0.0803 | 3060 nM | –
8 | NC(=O)[C@@H]1CCC(=O)NCCC[C@@H](NC(=O)[C@@H](N)Cc2ccc(O)cc2)C(=O)N[C@@H](Cc2ccc3ccccc3c2)C(=O)N1 | 10.9 nM | 1.05 | 2.56 nM | 50.7 nM | 60.5 | 4.07 nM | –
9 | NC(=O)[C@@H]1CCC(=O)NCCC[C@@H](NC(=O)[C@@H](N)Cc2ccc(O)cc2)C(=O)N[C@@H](CCc2ccccc2)C(=O)N1 | 34.3 nM | 0.332 | – | 15.4 nM | 42.3 | 5.82 nM | –
10 | Cc1ccccc1C[C@@H]1NC(=O)[C@H](NC(=O)[C@@H](N)Cc2ccc(O)cc2)CCCNC(=O)CC[C@@H](C(N)=O)NC1=O | 1.11 nM | 10.3 | 1.92 nM | 9.22 nM | 453 | 0.543 nM | –
11 | C[C@]1(Cc2ccccc2)NC(=O)[C@H](NC(=O)[C@@H](N)Cc2ccc(O)cc2)CCCNC(=O)CC[C@@H](C(N)=O)NC1=O | 5.51 nM | 2.07 | 7.17 nM | 54.6 nM | 74.3 | 3.31 nM | –
12 | NC(=O)[C@@H]1CCC(=O)NCCC[C@@H](NC(=O)[C@@H](N)Cc2ccc(O)cc2)C(=O)N[C@]2(CCc3ccccc3C2)C(=O)N1 (single isomer, unassigned) | 254 nM | 0.0449 | 8.26 nM | 1570 nM | 7.78 | 31.6 nM | –
13 | NC(=O)[C@@H]1CCC(=O)NCCC[C@@H](NC(=O)[C@@H](N)Cc2ccc(O)cc2)C(=O)N[C@@]2(CCc3ccccc3C2)C(=O)N1 (single isomer, unassigned) | 3070 nM | 0.00371 | 26.3 nM | 3510 nM | 0.863 | 285 nM | –

Reference: ChEMBL document CHEMBL1125838, “Conformational restriction of the phenylalanine residue in a cyclic opioid peptide analogue: effects on receptor selectivity and stereospecificity” (J Med Chem, 1991)
